{"source": "paper PMC4519694", "about": "(Nature neuroscience, 2015)", "key": {"PDE4 (PKA site)": {"tested_on": "PDE4 (PKA site)", "test": "PDE4 phosphorylation at the PKA site in striatal slices", "type": "cell-based, mouse", "how_it_was_run": "(§1)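 Acute mouse striatal slices, drug-treated, analysed by quantitative immunoblot. Phospho-specific signals normalized to the matching total-protein blot; loading normalized to β-actin, GAPDH and/or Coomassie. The PDE4 PKA-site antibody was an affinity-purified polyclonal, phosphorylation state-specific. Mean ± s.e.m.; t-test or ANOVA with Bonferroni post hoc.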"}, "PDE4B1 (PKA site)": {"tested_on": "PDE4B1 (PKA site)", "test": "PKA-mediated PDE4 phosphorylation in PC12 cells", "type": "cell-based", "conditions": "FSK 10 µM, n = 8 reactions, WT vs S145A at 3 min *P = 0.0241, at 15 min ***P < 0.0001"}, "cAMP in striatal slices": {"tested_on": "cAMP in striatal slices", "test": "cAMP level in striatal slices", "type": "cell-based, mouse"}, "[1]": {"molecular_target": "PDE4B1 phosphorylation by Cdk5 (Homo sapiens, UniProt Q00535)", "sequence (Q00535 whole entry)": "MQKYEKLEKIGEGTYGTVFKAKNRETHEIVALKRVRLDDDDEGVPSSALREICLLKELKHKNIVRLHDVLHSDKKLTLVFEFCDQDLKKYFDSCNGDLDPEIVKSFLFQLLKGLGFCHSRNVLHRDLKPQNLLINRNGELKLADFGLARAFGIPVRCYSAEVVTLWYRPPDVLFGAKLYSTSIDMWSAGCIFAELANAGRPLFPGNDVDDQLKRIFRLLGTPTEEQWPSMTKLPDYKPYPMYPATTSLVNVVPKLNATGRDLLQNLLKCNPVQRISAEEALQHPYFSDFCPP", "sequence (Q15078 99-307 partner limits assumed)": "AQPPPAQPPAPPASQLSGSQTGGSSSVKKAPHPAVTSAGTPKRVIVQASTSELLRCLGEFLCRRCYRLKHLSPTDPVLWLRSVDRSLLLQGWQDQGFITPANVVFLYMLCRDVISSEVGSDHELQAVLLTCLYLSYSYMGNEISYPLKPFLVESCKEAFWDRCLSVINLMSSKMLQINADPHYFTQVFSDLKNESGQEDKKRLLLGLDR", "test": "In vitro Cdk5-dependent phosphorylation of PDE4", "type": "biochemical, rat"}, "PDE4": {"tested_on": "PDE4", "conditions": "ref [35]–[37]; cited from earlier work"}, "humans": {"tested_on": "humans", "conditions": "ref [35]–[37]; cited from earlier work"}, "animals": {"tested_on": "animals", "conditions": "ref [35]–[37]; cited from earlier work"}, "CREB (Ser133)": {"tested_on": "CREB (Ser133)", "test": "Phospho-Ser133 CREB in striatal slices", "type": "cell-based, mouse", "conditions": "50 µM roscovitine, n = 3-6", "how_it_was_run": "as §1"}, "PDE": {"tested_on": "PDE", "test": "PDE activity in striatal lysates", "type": "biochemical, mouse", "conditions": "n = 4 slices"}, "[2]": {"tested_on": "AMPA receptor subunit GluR1 (Ser845)", "test": "Phospho-Ser845 GluR1 in striatal slices", "type": "cell-based, mouse", "conditions": "50 µM roscovitine, n = 3-6", "how_it_was_run": "(§2)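 Acute mouse striatal slices were exposed to test compound and analysed by quantitative immunoblotting. Phospho-specific signals were normalized to the corresponding total-protein blots, and loading to β-actin, GAPDH and/or coomassie staining. Values are mean ± s.e.m.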"}, "synapsin (Ser9)": {"tested_on": "synapsin (Ser9)", "test": "Phospho-Ser9 synapsin in striatal slices", "type": "cell-based, mouse", "conditions": "50 µM roscovitine, n = 3-6", "how_it_was_run": "as §1"}, "DARPP-32 (Thr34)": {"tested_on": "DARPP-32 (Thr34)", "test": "Phospho-Thr34 DARPP-32 in striatal slices", "type": "cell-based, mouse", "conditions": "50 µM roscovitine, n = 3-6", "how_it_was_run": "as §2"}, "NMDA receptor": {"tested_on": "NMDA receptor", "test": "NMDA receptor current, whole-cell recording in striatal neurons", "type": "cell-based, mouse", "conditions": "D-APV 50 µM; NMDA 100 µM; -70 mV"}, "mice": {"tested_on": "mice", "test": "Forced swim test", "type": "in vivo, mouse", "conditions": "infusion into NAc, two-trial FST, n = 5-7 (Supplementary Fig. 12c)", "how_it_was_run": "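Bilateral stereotaxic infusion into NAc under isoflurane (AP +1.50 mm from bregma, ML ±1.4 mm, DV −3.90 mm), 1 µl per hemisphere of peptide (115 µM) or PKA inhibitor (45 µM). Testing followed 90 min after peptide or 45 min after inhibitor. Mice aged 10–12 weeks swam in a glass cylinder of 25°C water for 10 min, then 8 min 24 h later. Two researchers, blind to treatment, scored immobility at 2–6 min.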"}}, "note": "Peptide text beside a SMILES is read from it."}
{"compound": "CCNC(=O)[C@H]1O[C@@H](n2cnc3c(N)nc(NCCc4ccc(CCC(=O)O)cc4)nc32)[C@H](O)[C@@H]1O", "note": "[CGS21680]", "values": [{"measurement": "PKA-mediated PDE4 phosphorylation in response to CGS21680", "setting": "PDE4 (PKA site); 5 µM, 2 min, Cdk5 cKO striatum, n = 4 slices from 2 mice, WT CGS vs cKO CGS *P = 0.0354", "result": "Loss of PKA-mediated PDE4 phosphorylation"}]}
{"compound": "C=C[C@@]1(C)CC(=O)[C@]2(O)[C@@]3(C)[C@@H](O)CCC(C)(C)[C@@H]3[C@H](O)[C@H](OC(C)=O)[C@@]2(C)O1", "note": "[forskolin]", "values": [{"measurement": "PKA-mediated PDE4 phosphorylation after forskolin, S145A PDE4B1 versus WT", "setting": "PDE4B1 (PKA site)", "result": "reduced PKA-mediated PDE4 phosphorylation"}, {"measurement": "PDE4 phosphorylation by PKA", "setting": "PDE4 (PKA site); striatal slices (Supplementary Fig. 1e)", "result": "increased PDE4 phosphorylation by PKA"}]}
{"compound": "Oc1cc2c(c(Cl)c1O)CCNCC2c1ccccc1", "note": "(centres unmarked) [SKF81297]", "values": [{"measurement": "cAMP level", "setting": "cAMP in striatal slices; SKF81297 (1 µM, 10 min unless stated otherwise), n = 4 slices, **P = 0.0030", "result": "increase cAMP to similar levels"}]}
{"compound": "CC[C@H](C)[C@H](NC(=O)[C@H](CCCCN)NC(=O)[C@@H](NC(=O)[C@H](CCC(N)=O)NC(=O)[C@@H](N)CCCNC(=N)N)[C@@H](C)CC)C(=O)N[C@@H](Cc1c[nH]c2ccccc12)C(=O)N[C@@H](Cc1ccccc1)C(=O)N[C@@H](CCC(N)=O)C(=O)N[C@@H](CC(N)=O)C(=O)N[C@@H](CCCNC(=N)N)C(=O)N[C@@H](CCCNC(=N)N)C(=O)N[C@@H](CCSC)C(=O)N[C@@H](CCCCN)C(=O)N[C@@H](Cc1c[nH]c2ccccc12)C(=O)N[C@@H](CCCCN)C(=O)N[C@@H](CCCCN)C(=O)N[C@@H](CCC(=O)O)C(=O)N[C@@H](CO)C(=O)N[C@@H](Cc1ccccc1)C(=O)N[C@@H](CC(C)C)C(=O)N[C@@H](Cc1ccc(O)cc1)C(=O)N[C@@H](CCCNC(=N)N)C(=O)N[C@@H](CO)C(=O)N[C@@H](CC(=O)O)C(=O)N[C@@H](CO)C(=O)N[C@@H](CC(=O)O)C(=O)N[C@@H](Cc1ccc(O)cc1)C(=O)N[C@@H](CC(=O)O)C(=O)N[C@@H](CC(C)C)C(=O)N[C@@H](CO)C(=O)N1CCC[C@H]1C(=O)N[C@@H](CCCCN)C(=O)N[C@@H](C)C(=O)N[C@@H](CCSC)C(=O)O", "note": "[PDE4-siP] (H-RQIKIWFQNRRMKWKKESFLYRSDSDYDLSPKAM-OH)", "values": [{"measurement": "IC50", "setting": "[1]", "result": 13, "unit": "µM"}]}
{"compound": "COc1ccc(C2CNC(=O)C2)cc1OC1CCCC1", "note": "(centres unmarked) [rolipram, 4-[3-(cyclopenotoxyl)-4-methoxyphenyl]-2-pyrrolidone]", "values": [{"measurement": "cAMP", "setting": "PDE4", "result": "elevate cAMP"}, {"measurement": "antidepressant activity", "setting": "humans", "result": "have antidepressant activity in humans"}, {"measurement": "behavioral responses to stressors", "setting": "animals", "result": "affect behavioral responses to stressors in animals"}]}
{"compound": "CC[C@H](CO)Nc1nc(NCc2ccccc2)c2ncn(C(C)C)c2n1", "note": "[roscovitine]", "values": [{"measurement": "PKA-dependent phosphorylation of CREB (Ser133)", "setting": "CREB (Ser133)", "result": "induced PKA-dependent phosphorylation"}, {"measurement": "cAMP level", "setting": "cAMP in striatal slices; Ros, n = 3 slices, *P = 0.0216", "result": "increase cAMP to similar levels"}, {"measurement": "PDE activity", "setting": "PDE; roscovitine 10 µM, *P = 0.011", "result": "attenuates PDE activity"}, {"measurement": "PDE activity", "setting": "PDE; roscovitine 50 µM, **P = 0.0037", "result": "attenuates PDE activity"}, {"measurement": "phosphorylation of GluR1 (Ser845)", "setting": "[2]", "result": "increased phosphorylation"}, {"measurement": "PKA-dependent phosphorylation of synapsin (Ser9)", "setting": "synapsin (Ser9)", "result": "induced PKA-dependent phosphorylation"}, {"measurement": "phosphorylation of DARPP-32 (Thr34)", "setting": "DARPP-32 (Thr34)", "result": "increased phosphorylation"}]}
{"compound": "N[C@H](CCCP(=O)(O)O)C(=O)O", "note": "[D-APV]", "values": [{"measurement": "NMDA-evoked current", "setting": "NMDA receptor", "result": "blocked"}]}
{"compound": "RRRRRRR- ESFLYRSDSDYDLSPKAM [poly-arginine tagged PDE4 peptide]", "values": [{"measurement": "FST performance", "setting": "mice", "result": "analogical effect on FST performance"}]}
